From ChEMBL document CHEMBL1146906, “Novel potent anticonvulsant agent containing a tetrahydroisoquinoline skeleton” (2006)

Columns and labels:
[1] = tested on: Mus musculus; test: Anticonvulsant activity against tonic phase of audiogenic seizures in ip dosed DBA/2 mouse; assay type: functional; conditions: DBA/2, ip
Procedure, shortened: (§1)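 DBA/2 mice of either sex, groups of 10, given vehicle or each dose intraperitoneally, then exposed to auditory stimulation […]. Incidence of each seizure phase scored. ED50 per phase from dose-response curves fitted by Litchfield and Wilcoxon method. Groups compared by Fisher's exact probability test.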

[2] = tested on: Mus musculus; test: Anticonvulsant activity against clonic phase of audiogenic seizures in ip dosed DBA/2 mouse; assay type: functional; conditions: DBA/2, ip; procedure, shortened: as §1
[3] = species: Rattus norvegicus; test: Inhibition of AMPA-induced membrane current in Wistar rat olfactory cortex at 0.5 uM by voltage clamp method; assay type: functional; parameters: scale not given: the % may be the effect or the level left
Procedure, shortened: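 Transverse olfactory cortex slices from male Wistar rats, kept in oxygenated Krebs solution and superfused with 1 µM TTX. Neurons voltage-clamped at -70 mV. Test agent diluted from DMSO stock into Krebs (0.1-1% v/v DMSO) and pre-incubated 10 min. Peak inward currents evoked by 0.25-5 µM AMPA measured. Pooled means, N = 7.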

[4] = target: Glutamate receptor ionotropic, AMPA (Rattus norvegicus) (UniProt P19491+P19492+P19493+P19490); test: Displacement of [3H]AMPA from AMPA receptor at 0.5 uM; assay type: protein-complex assay
Procedure, shortened: (§2)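 Radioligand binding assays run at 0.5 µM test compound, using [3H]AMPA, [3H]CGP 39653 or [3H]kainic acid as ligand.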

[5] = target: Glutamate NMDA receptor (Rattus norvegicus) (UniProt P35439+Q00959+Q00960+Q00961+Q62645+Q8VHN2+Q9R1M7); test: Displacement of [3H]CGP-39653 from NMDA receptor at 0.5 uM; assay type: protein-complex assay; procedure, shortened: as §2
[6] = target: Glutamate receptor ionotropic, kainate (Rattus norvegicus) (UniProt P22756+Q01812+P42260+P42264+Q63273); test: Displacement of [3H]kainic acid from kainate receptor at 0.5 uM; assay type: protein-complex assay; procedure, shortened: as §2

| Compound | ED50 [1] | ED50 [2] | further results |
| --- | --- | --- | --- |
| CCN(CC)CC(=O)N1CCc2cc(OC)c(OC)cc2C1c1ccc(Cl)cc1 (stereo not drawn) | 11.8 µmol/kg | 24.7 µmol/kg | – |
| COc1cc2c(cc1OC)C(c1ccc(N)cc1)=NNC(=O)C2 | – | 15 µmol/kg | – |
| CCN(CC)CC(=O)N1CCc2cc(OC)c(OC)cc2C1c1cccc(N)c1 (stereo not drawn) | 50.5 µmol/kg | 111 µmol/kg | – |
| CCN(CC)CC(=O)N1CCc2cc(OC)c(OC)cc2C1c1ccccc1 (stereo not drawn) | 34.8 µmol/kg | 49.1 µmol/kg | – |
| COc1cc2c(cc1OC)C(c1ccc(Cl)cc1)N(C(=O)CN1CCOCC1)CC2 (stereo not drawn) | 82.8 µmol/kg | > 100 µmol/kg | – |
| COc1cc2c(cc1OC)C(c1ccc(N)cc1)N(C(=O)CN1CCCCC1)CC2 (stereo not drawn) | 45.3 µmol/kg | 84.9 µmol/kg | – |
| COc1cc2c(cc1OC)C(c1ccc([N+](=O)[O-])cc1)N(C(=O)CN1CCCCC1)CC2 (stereo not drawn) | > 100 µmol/kg | > 100 µmol/kg | – |
| COc1cc2c(cc1OC)C(c1ccc(Cl)cc1)N(C(=O)CN1CCCCC1)CC2 (stereo not drawn) | 17 µmol/kg | 39.8 µmol/kg | – |
| COc1cc2c(cc1OC)C(c1cccc(N)c1)N(C(=O)CN1CCCCC1)CC2 (stereo not drawn) | 47.3 µmol/kg | 70.2 µmol/kg | – |
| COc1cc2c(cc1OC)C(c1ccc(Cl)cc1)N(C(C)=O)CC2 (stereo not drawn) | – | – | Activity [3]: 7% |
| CCN(CC)CC(=O)N1CCc2cc(OC)c(OC)cc2C1c1cccc([N+](=O)[O-])c1 (stereo not drawn) | 16.7 µmol/kg | 38.6 µmol/kg | – |
| COc1cc2c(cc1OC)C(c1ccc([N+](=O)[O-])cc1)N(C(=O)CN1CCOCC1)CC2 (stereo not drawn) | 56.5 µmol/kg | > 100 µmol/kg | – |
| COc1cc2c(cc1OC)C(c1ccccc1)N(C(=O)CN1CCCCC1)CC2 (stereo not drawn) | > 100 µmol/kg | > 100 µmol/kg | – |
| COc1cc2c(cc1OC)C(c1ccc(F)cc1)N(C(=O)CN1CCCCC1)CC2 (stereo not drawn) | 63 µmol/kg | 82.8 µmol/kg | – |
| CCN(CC)CC(=O)N1CCc2cc(OC)c(OC)cc2C1c1ccc(Br)cc1 (stereo not drawn) | 24.7 µmol/kg | 50.5 µmol/kg | – |
| COc1cc2c(cc1OC)C(c1cccc([N+](=O)[O-])c1)N(C(=O)CN1CCOCC1)CC2 (stereo not drawn) | > 100 µmol/kg | > 100 µmol/kg | – |
| CCN(CC)CC(=O)N1CCc2cc(OC)c(OC)cc2C1c1ccc(F)cc1 (stereo not drawn) | 33 µmol/kg | 44.5 µmol/kg | – |
| COc1cc2c(cc1OC)C(c1cccc([N+](=O)[O-])c1)N(C(=O)CN1CCCCC1)CC2 (stereo not drawn) | 82.8 µmol/kg | > 100 µmol/kg | – |
| COc1cc2c(cc1OC)C(c1ccccc1)N(C(=O)CN1CCOCC1)CC2 (stereo not drawn) | > 100 µmol/kg | > 100 µmol/kg | – |
| CCN(CC)CC(=O)N1CCc2cc(OC)c(OC)cc2C1c1ccc(N)cc1 (stereo not drawn) | 49 µmol/kg | 80.2 µmol/kg | – |
| COc1cc2c(cc1OC)C(c1cccc(N)c1)N(C(=O)CN1CCOCC1)CC2 (stereo not drawn) | 34.3 µmol/kg | 63.4 µmol/kg | – |
| COc1cc2c(cc1OC)C(c1ccc(F)cc1)N(C(=O)CN1CCOCC1)CC2 (stereo not drawn) | 46.9 µmol/kg | 71.7 µmol/kg | – |
| COc1cc2c(cc1OC)C(c1ccc(N)cc1)N(C(=O)CN1CCOCC1)CC2 (stereo not drawn) | 63.4 µmol/kg | 87.5 µmol/kg | – |
| CC(=O)N1N=C(c2ccc(N)cc2)c2cc3c(cc2C[C@H]1C)OCO3 [TALAMPANEL] | 9.7 µmol/kg | – | – |
| CCN(CC)CC(=O)N1CCc2cc(OC)c(OC)cc2C1c1ccc([N+](=O)[O-])cc1 (stereo not drawn) | > 100 µmol/kg | > 100 µmol/kg | – |
| COc1cc2c(cc1OC)C(c1ccc(Br)cc1)N(C(=O)CN1CCOCC1)CC2 (stereo not drawn) | 83.8 µmol/kg | > 100 µmol/kg | – |
| COc1cc2c(cc1OC)C(c1ccc(Br)cc1)N(C(=O)CN1CCCCC1)CC2 (stereo not drawn) | – | – | Activity [4]: < 6%; Activity [5]: < 6%; Activity [6]: < 6%; Activity [3]: 6% |
